One assay concerns A549. The assay can be described thus: Antiproliferative activity against human A549 cells assessed as reduction in cell proliferation incubated for 48 hrs by MTT assay. Type of assay: functional, cell-based. The settings on record: A549, 48 h. A digest of the protocol:
(§1)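 Log-phase cells were plated at 5 × 10^3/well in RPMI-1640 with 10% FBS and cultured 24 h. Compounds were added at graded concentrations (DMSO <0.1%) for 48 h. MTT (5 mg/mL) was added for about 4 h, formazan was dissolved in DMSO and A490 was read. IC50 was calculated from ≥3 independent experiments and reported as mean ± SD. Chrysin served as positive control.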
(In general: Formazan colour is commonly taken as a measure of viable cells.)

For another assay, the system named is PC-3. The assay is described as follows: Antiproliferative activity against human PC3 cells assessed as reduction in cell proliferation incubated for 48 hrs by MTT assay. Type of assay: functional, cell-based. As to conditions: PC-3, 48 h. A digest of the protocol: as §1
The test system of another assay is K562. The assay can be described thus: Antiproliferative activity against human K562 cells assessed as reduction in cell proliferation incubated for 48 hrs by MTT assay. The format is functional, cell-based. The settings on record: K562, 48 h. A digest of the protocol:
as §1

For another assay, the system named is NCI-H1299. The assay can be described thus: Antiproliferative activity against human H1299 cells assessed as reduction in cell proliferation incubated for 48 hrs by MTT assay. Type of assay: functional, cell-based. The settings on record: NCI-H1299, 48 h. A digest of the protocol: as §1
Another assay has as its system MRC5. The assay can be described thus: Cytotoxicity against human MRC5 cells assessed as reduction in cell proliferation incubated for 48 hrs by MTT assay. Type of assay: cell-based. The settings on record: MRC5, 48 h. The gist of the method:
as §1

By IC50 is commonly meant the concentration needed to halve the response being measured.

Regarding `COc1ccc2c(c1)C1(C(=O)N2Cc2ccccc2)C(C#N)=C(N)Oc2cc3oc(-c4ccccc4)cc(=O)c3c(O)c21` (stereo not given), the IC50 in the assay on A549, in the assay on PC-3, in the assay on K562 and in the assay with NCI-H1299 was greater than 50 µM each time.

For `CN1C(=O)C2(C(C#N)=C(N)Oc3cc4oc(-c5ccccc5)cc(=O)c4c(O)c32)c2ccccc21` (stereo not given), the half-inhibitory concentration (IC50) with A549, in the assay on PC-3, in the assay on K562 and in the assay on NCI-H1299 was greater than 50 µM throughout.

Take `CN1C(=O)C2(C(C#N)=C(N)Oc3cc4oc(-c5ccccc5)cc(=O)c4c(O)c32)c2cccc(Cl)c21` (stereo not given): the concentration for half-maximal inhibition (IC50) with A549 was greater than 50 µM; in the assay on PC-3, greater than 50 µM; with K562, 41.4 µM; with NCI-H1299, greater than 50 µM.

With `CCN1C(=O)C2(C(C#N)=C(N)Oc3cc4oc(-c5ccccc5)cc(=O)c4c(O)c32)c2cc(C)ccc21` (stereo not given), the half-inhibitory concentration (IC50) in the assay with A549, in the assay with PC-3, in the assay with K562 and in the assay on NCI-H1299 was greater than 50 µM throughout.

For the molecule `N#CC1=C(N)Oc2cc3oc(-c4ccccc4)cc(=O)c3c(O)c2C12C(=O)N(Cc1ccccc1)c1ccc(Br)cc12` (stereo not given), the half-inhibitory concentration (IC50) was greater than 50 µM in the assay with A549, greater than 50 µM with PC-3, 36.4 µM in the assay with K562 and greater than 50 µM with NCI-H1299.

For the molecule `Cc1ccc2c(c1)C1(C(=O)N2C)C(C#N)=C(N)Oc2cc3oc(-c4ccccc4)cc(=O)c3c(O)c21` (stereo not given), the half-maximal inhibitory concentration (IC50) with A549 was 7.06 µM; with PC-3, greater than 50 µM; with K562 it was 5.87 µM; with NCI-H1299 it was 10.2 µM.

In the case of `CCN1C(=O)C2(C(C#N)=C(N)Oc3cc4oc(-c5ccc(OC)cc5OC)cc(=O)c4c(O)c32)c2cc(Br)ccc21` (stereo not given), the IC50 in the assay with A549 is greater than 50 µM; in the assay with PC-3, greater than 50 µM; with K562, 16.1 µM; in the assay with NCI-H1299, greater than 50 µM.

With `CC(C)(C)OC(=O)CN1C(=O)C2(C(C#N)=C(N)Oc3cc4oc(-c5ccccc5)cc(=O)c4c(O)c32)c2ccccc21` (stereo not given), the IC50 in the assay with A549, in the assay on PC-3, in the assay on K562 and in the assay on NCI-H1299 was greater than 50 µM each time.

For the molecule `COc1ccc(-c2cc(=O)c3c(O)c4c(cc3o2)OC(N)=C(C#N)C42C(=O)N(C)c3ccc(C)cc32)c(OC)c1` (stereo not given), the IC50 with A549 was greater than 50 µM; in the assay with PC-3, greater than 50 µM; with K562, 12.2 µM; with NCI-H1299, greater than 50 µM.

As for `N#CC1=C(N)Oc2cc3oc(-c4ccccc4)cc(=O)c3c(O)c2C12C(=O)N(c1ccccc1)c1ccccc12` (stereo not given), the IC50 in the assay on A549, in the assay on PC-3, in the assay with K562 and in the assay on NCI-H1299 was greater than 50 µM each time.

For `N#CC1=C(N)Oc2cc3oc(-c4ccccc4)cc(=O)c3c(O)c2C12C(=O)N(Cc1ccccc1)c1ccc(Cl)cc12` (stereo not given), the half-maximal inhibitory concentration (IC50) was greater than 50 µM in the assay with A549, greater than 50 µM with PC-3, 36.3 µM in the assay on K562 and greater than 50 µM with NCI-H1299.

As for `O=c1cc(-c2ccccc2)oc2cc(O)cc(O)c12` [CHRYSIN], the IC50 in the assay on A549 was greater than 50 µM; in the assay with MRC5, greater than 100 µM; in the assay with PC-3, greater than 50 µM; with K562, greater than 50 µM; with NCI-H1299, greater than 50 µM.

Consider `Cc1cccc2c1N(Cc1ccccc1)C(=O)C21C(C#N)=C(N)Oc2cc3oc(-c4ccccc4)cc(=O)c3c(O)c21` (stereo not given), for which the half-maximal inhibitory concentration (IC50) in the assay on A549, with PC-3, in the assay on K562 and with NCI-H1299 was greater than 50 µM in each case.

Take `CCN1C(=O)C2(C(C#N)=C(N)Oc3cc4oc(-c5ccc(OC)cc5OC)cc(=O)c4c(O)c32)c2cc(Cl)ccc21` (stereo not given): the half-inhibitory concentration (IC50) is greater than 50 µM in the assay with A549, greater than 50 µM in the assay with PC-3, 8.45 µM in the assay on K562 and greater than 50 µM in the assay on NCI-H1299.

Regarding `CCN1C(=O)C2(C(C#N)=C(N)Oc3cc4oc(-c5ccccc5)cc(=O)c4c(O)c32)c2cccc(C)c21` (stereo not given), the IC50 in the assay on A549, with PC-3, in the assay with K562 and with NCI-H1299 was greater than 50 µM in each case.

For the molecule `N#CC1=C(N)Oc2cc3oc(-c4ccccc4)cc(=O)c3c(O)c2C12C(=O)N(Cc1ccccc1)c1c(Cl)cccc12` (stereo not given), the IC50 in the assay with A549 is greater than 50 µM; in the assay on PC-3 it was greater than 50 µM; in the assay on K562 it was 47.8 µM; in the assay with NCI-H1299, greater than 50 µM.

As for `N#CC1=C(N)Oc2cc3oc(-c4ccccc4)cc(=O)c3c(O)c2C12C(=O)Nc1cc(Cl)ccc12` (stereo not given), the IC50 in the assay with A549 is 8.47 µM; in the assay with PC-3 it was 25.7 µM; in the assay on K562, 9.25 µM; in the assay with NCI-H1299 it was 16.6 µM.

Turning to `N#CC1=C(N)Oc2cc3oc(-c4ccccc4)cc(=O)c3c(O)c2C12C(=O)N(Cc1ccccc1)c1ccc(F)cc12` (stereo not given), the IC50 with A549, in the assay on PC-3, in the assay on K562 and in the assay with NCI-H1299 was greater than 50 µM in each case.

As for `CN1C(=O)C2(C(C#N)=C(N)Oc3cc4oc(-c5ccccc5)cc(=O)c4c(O)c32)c2cc(Cl)ccc21` (stereo not given), the IC50 in the assay on A549 is 4.72 µM; in the assay on PC-3, 21.4 µM; in the assay with K562, 4.34 µM; in the assay with NCI-H1299, 11.2 µM.

Consider `N#CC1=C(N)Oc2cc3oc(-c4ccccc4)cc(=O)c3c(O)c2C12C(=O)Nc1c(Cl)cccc12` (stereo not given), for which the IC50 in the assay with A549 was greater than 50 µM; with PC-3, greater than 50 µM; with K562, 37.5 µM; with NCI-H1299 it was greater than 50 µM.

With `COc1ccc(-c2cc(=O)c3c(O)c4c(cc3o2)OC(N)=C(C#N)C42C(=O)N(Cc3ccccc3)c3ccccc32)c(OC)c1` (stereo not given), the 50% inhibitory concentration (IC50) in the assay with A549, with PC-3, in the assay with K562 and in the assay with NCI-H1299 was greater than 50 µM each time.

In the case of `Cc1ccc2c(c1)C1(C(=O)N2Cc2ccccc2)C(C#N)=C(N)Oc2cc3oc(-c4ccccc4)cc(=O)c3c(O)c21` (stereo not given), the half-maximal inhibitory concentration (IC50) with A549, in the assay on PC-3, in the assay with K562 and in the assay with NCI-H1299 was greater than 50 µM in each case.

For the molecule `N#CC1=C(N)Oc2cc3oc(-c4ccccc4)cc(=O)c3c(O)c2C12C(=O)Nc1cc(Br)ccc12` (stereo not given), the IC50 in the assay with A549 stood at 9.34 µM; with PC-3, 24.8 µM; in the assay with K562, 8.7 µM; in the assay on NCI-H1299 it was 14.4 µM.

As to `Cc1ccc2c(c1)C1(C(=O)N2Cc2ccccc2)C(C#N)=C(N)Oc2cc3oc(-c4ccccc4F)cc(=O)c3c(O)c21` (stereo not given), the IC50 in the assay with A549, in the assay on PC-3, with K562 and in the assay with NCI-H1299 was greater than 50 µM in each case.

As to `N#CC1=C(N)Oc2cc3oc(-c4ccccc4)cc(=O)c3c(O)c2C12C(=O)Nc1ccccc12` (stereo not given), the half-inhibitory concentration (IC50) in the assay on A549 was 37.6 µM; in the assay with PC-3, greater than 50 µM; with K562, 36.4 µM; in the assay with NCI-H1299, greater than 50 µM.

Consider `Cc1ccc2c(c1)C1(C(=O)N2)C(C#N)=C(N)Oc2cc3oc(-c4ccccc4)cc(=O)c3c(O)c21` (stereo not given), for which the half-maximal inhibitory concentration (IC50) in the assay with A549, in the assay with PC-3, with K562 and in the assay on NCI-H1299 was greater than 50 µM throughout.
